According to the EternaBench riboswitch data:

System: MS2 coat protein
Assay: apparent Kd, MS2 coat protein; higher = weaker binding; RNA-MaP array; FMN 200 µM where present
Method in brief: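 Each design was made on Illumina sequencing-chip clusters by stalled E. coli RNA polymerase and titrated with SNAP-549-labelled MS2 coat protein from 0.7 or 1.5 nM, doubling to 3 µM, in the absence and then the presence of constant ligand. The buffer was 100 mM Tris-HCl pH 7.5, 80 mM KCl, 4 mM MgCl2, BSA, DTT, yeast tRNA and Tween-20. The apparent Kd is the median of filtered per-cluster fits of binding curves, with green signal normalised to red-channel RNA signal and control-cluster median Fmax.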

[1] = designed as: OFF switch for flavin mononucleotide, no ligand
[2] = ligand present: flavin mononucleotide, designed as: OFF switch for flavin mononucleotide
[3] = designed as: ON switch for flavin mononucleotide, no ligand
[4] = ligand present: flavin mononucleotide, designed as: ON switch for flavin mononucleotide

Row | Sequence | apparent Kd [1] | apparent Kd [2] | apparent Kd [3] | apparent Kd [4]
1 | UGUCGGAGCAGAGGAUAUUACAUGAGGAUCACCCAUGUGUGAACCAAUAGCUGGAAACAGCAAUGUAAGAAGGCUGCUCCGACA | 58.4 nM | 29.2 nM | – | –
2 | UGAGUAGCGAAACAAUGCACAUGAGGAUCACCCAUGUCUACACAGGAUAUGCGACGCUCCAGUUAGCAGAAGGGUGAACUCAAA | – | – | 40.2 nM | 82.3 nM
3 | CGUGCGUAUGUGAGGAUAUGCUGGUCCUUGGAUCGGCAGAAGGCACAUGAGGAUCACCCAUGUGGUGUCGUGCA | 376 nM | 30.3 nM | – | –
4 | CAUCUACAGGGAGGAUAUACAUGAGGAUCACCCAUGUCAUCAUACGAUCUUUCUUUUGUAUGAGUGUAGAAGGCCCAACUACCA | 15.2 nM | 15.2 nM | – | –
5 | UGUAAUGCUAUUGCAGAGGUUUAGAAGGAUAUACAUCGACAUGACCGUACAUGAGGAUCACCCAUGUAGAAGGUCUAACUUCGU | 5.61 nM | 5.55 nM | – | –
6 | GCCUAUGUGGAGGAUAUCGACUUCGAAAGAAGUCGAGAAGGCCACACAUGAGGAUCACCCAUGUGAUGCCAGGC | 122 nM | 86 nM | – | –
7 | UCUCGACAUGAGGAUCACCCAUGUCAGGAUAUUGUAUUAGAGGUUUUUUACCUUAUAACAAGAAGGGAUGUGUG | 22.9 nM | 26.8 nM | – | –
8 | CACCGUUAGUGAGGAUAUAGUACAUGAGGAUCACCCAUGUAAUAAAUGAGAAUUUCGGAUGUAUGCUAGAAGGCACAAAUCGGC | 60.4 nM | 65.8 nM | – | –
9 | AGUCGUCAAGGAUAUAUAGUGAAGCACAAGCAGUGCCCUCUACAUGAGGAUCACCCAUGUAGAAGGUGGCGACU | 15.6 nM | 14.2 nM | – | –
10 | CUGGAUAGAGGAUAUUGUACUGCUGACAUGAGGAUCACCCAUGUAUGUUAACUCGGCCGUCGAGAAGGCUAACAAG | 37.7 nM | 17.9 nM | – | –
11 | CCCAGUGCAUCAGGAUAUCCUCACAUGAGGAUCACCCAUGUAAUGAGCCGAGGAGAAGGGAUGUGAACUCCAGUUACCGAUCGU | – | – | 267 nM | 42.2 nM
12 | CGUUAUGAUAGAGGAUAUGUAAUACAUGAGGAUCACCCAUGUCACAUGGACAUUGUUUCUAAUUUACAGAAGGCUAUCCUUUCG | 20.3 nM | 16.3 nM | – | –
13 | GUCCCACAUGAGGAUCACCCAUGUGAGGAUAUGGAUUCGCUGGCCGUAGCCAGUGGAUCCAGAAGGCGCAUGAU | 19.6 nM | 26.5 nM | – | –
14 | AAACUGCCACAUGAGGAUCACCCAUGUAAAUAAAGUAUUUGGAGAAGGGCGAUAGCAAAGCUAUCGCAGGAUAUCCUCAGGCAG | – | – | 801 nM | 87.9 nM
15 | CCAUGCAGUGUGAGGAUAUGCUGGUCCUUGGAUCAGCAGAAGGCACAUGAGGAUCACCCAUGUGAAUAGCGUGG | 44.6 nM | 356 nM | – | –
16 | AGCCAACAUGAGGAUCACCCAUGUCUACAGGAUUAAGGAUAUGGGCAGGGCUUCCCUGCACUAGAAGGUGAUCGAA | – | – | 153 nM | 214 nM
17 | AAAUUUAACGAAGGAUAUACAAACAUGAGGAUCACCCAUGUGUGUUUCGUGUUACUGAAAUUCGGGUAGAAGGUCGUAUACAUA | 23.4 nM | 18.1 nM | – | –
18 | UAUUAGUGAGGAUAUGAGUCGUAGAACAAUAGUACUACGUCUCAGAAGGUACAUGAGGAUCACCCAUGUUCCUC | 19 nM | 22.8 nM | – | –
19 | UGGUACUAGGGAGGAUAUGGGAAGAUACAUGAGGAUCACCCAUGUUUAGGAAUGCCGAGAGGCAACUAGAAGGCCCUAGUACCU | – | – | 832 nM | 46.1 nM
20 | AGACCCAUGACAUGACAUGACAUGAGGAUCACCCAUGUUUACAAGGAUAUGUUGAUGAAACAUCAACAGAAGGUGUAAUGGGCU | 20.9 nM | 73.1 nM | – | –
21 | GAUACACAUGAGGAUCACCCAUGUGAGGAUAUGCGUACGUUGUCCGUAGGCGACGUGCGCAGAAGGCGCUUGGU | 72.2 nM | 75 nM | – | –
22 | CGAUAUACGAUGGACGGAAACGUACAUGAGGAUCACCCAUGUAGAAGGCGAUCCGCAACGCGGAUUGAGGAUAUAUACCACACA | 23.8 nM | 23.3 nM | – | –
23 | GGUCCACGAGGAUAUCGAUUAUAGUACAUGAGGAUCACCCAUGUUGUCCAGGUUUCGUUUCGAGAAGGCGUGGGUU | 88.4 nM | 52.6 nM | – | –
24 | CGCAUGCGUAGUAUUAGUUGCUGACAGGAUAUGACAUGAGGAUCACCCAUGUGAAUUAAGAAGAGUCAGAAGGGUCACGUUGCG | 11.6 nM | 10.6 nM | – | –

Row | Sequence | apparent Kd [1] | apparent Kd [2] | apparent Kd [3] | apparent Kd [4]
25 | GGAUAGGACAGAGGAUAUACGUGCUAGAGAUACUAGCAAAAUUUCGUCACAUGAGGAUCACCCAUGUAGAAGGCUGUCCUAUCG | 5.02 nM | 7.65 nM | – | –
26 | GUUAUUAUUAGUUCAUACUAUAAGAUAGAAGGUGAUUUAUUGACAUGAGGAUCACCCAUGUAAUUCAAGGAUAUGUAGAUACUC | – | – | 374 nM | 248 nM
27 | UAUAAAAUUAUAGGAUAUCGAUAUCAAAGAUAUCGAGAAGGGUGAAUAUAAUAUUAUCUGUACAUGAGGAUCACCCAUGUUUAU | – | – | 276 nM | 87.2 nM
28 | CCAUGGCUGUUAGGAUAUGUCUGACAAAGUCAGACAGAAGGGACAUGAGGAUCACCCAUGUGAAGAAAACCACAUUUGCCAUGG | 7.74 nM | 7.72 nM | – | –
29 | GAUGAGGUAGGAUAUACGAUAAUAUAGGGUAGAUAUAUAACACAUGAGGAUCACCCAUGUAGAAGGACCAGUAG | 33.5 nM | 73.4 nM | – | –
30 | CCGGCUGCUGUGAGGAUAUGCCUGUGCGCCCGCGGGCAGAAGGCACAUGAGGAUCACCCAUGUCCUGCGGUCCC | 39 nM | 41.2 nM | – | –
31 | AAAAGACAUGAGGAUCACCCAUGUAAAGACGUAGGAGGAUAUGUAUGGAAACCAUACUGUACAGAAGGCCUUUGUC | – | – | 23.8 nM | 18.3 nM
32 | UUAUUACAUGAGGAUCACCCAUGUUUAGUGGUGACAGGAUAUACGAAAAAAAAAAAAAAAGUAGAAGGGUCUUAUU | – | – | 503 nM | 742 nM
33 | GAUUAACAUGAGGAUCACCCAUGUGAGGAUAUGGAAUGGCACAUUGUUUGAUUCCCGUCUAGAAGGCACAUCUU | 44.5 nM | 41.6 nM | – | –
34 | UUUAUAUUCAGAGGAUAUUAAUGUAGUAUAAUAUAAGAAGGCUGUUUGUUUUGUAAAGUUAUUAUACAUGAGGAUCACCCAUGU | – | – | 18.4 nM | 15.5 nM
35 | GUAACGCUUGACAUGAGGAUCACCCAUGUUAGAUUGUUAUGUCAGGAUAUAGUCUAGAAACUAGACUAGAAGGGAUAUGUUACU | – | – | 69.6 nM | 29.4 nM
36 | CUAAAUCAUGUAGGAUAUGCGUGGCGAAGCUAUGCAGAAGGACAUGAGGAUCACCCAUGUCAAAAUUUCUGCGUACAGACGGAA | 15.5 nM | 30.7 nM | – | –
37 | GCGUAUAUAUUAUUUAUUUAACAGUCAGAAGGUGAGAAGACGACAUGAGGAUCACCCAUGUUAUUCAAGGAUAUGAUAAUGCGC | – | – | 27.5 nM | 13.3 nM
38 | ACCACGUUAGCGAUAUGAUCGAGAGAUCAUGUCGCUAUAUUUAGAAGGACAUGAGGAUCACCCAUGUAGGAUAUGGGUCGUGGA | – | – | 36.3 nM | 9.03 nM
39 | UCUCGUGUUCAGAAGGGCAAUCAACGAACAUGAGGAUCACCCAUGUUCUGCAGGAUAUGAACGGGUGGGAGCCCUGCGAAGGGC | – | – | 104 nM | 15 nM
40 | GCACAUGAUACAGGAUAUGUUUUGGAUUUUAUAUGCAGUUAUAAUUUUUUGACAGAAGGGUAUACAUGAGGAUCACCCAUGUGC | 161 nM | 75 nM | – | –
41 | GUAGCUAUCGGAGGAUAUUCAUACCGGAAACGGACAUGAGGAUCACCCAUGUGGCGAAAGUCUUGGGAGAAGGCCGAUAGCUAC | – | – | 75.5 nM | 6.28 nM
42 | GACAUGAGGAUCACCCAUGUCCCUCCAGAAGGCUGGCGCGCGAAACCUAUAUCGGUUCCGGGCACAGAGGAUAUGGGCGGUUGG | – | – | 199 nM | 27.2 nM
43 | UAGUUACAUGAGGAUCACCCAUGUGAGGAUAUGAGUCAGUCACGGUGACGUGGCUGACUCAGAAGGCACUAUGG | 198 nM | 154 nM | – | –
44 | CCGGAUACGGGUAGCCUGACAUGAGGAUCACCCAUGUGAUCCAAGGAUAUGGAUCCUAAUUGGAUCCAGAAGGUGGUUGGCUAC | – | – | 682 nM | 369 nM
45 | UGUGUGAGACAGGAUAUGCCAGAUGUAUUACUGGUAGAAGGGUCUACAUGAGGAUCACCCAUGUGGCCGGCCGG | 27.1 nM | 61.8 nM | – | –
46 | GCAAAGCCUGACAUGAGGAUCACCCAUGUUAGAUUGUUAUGUCAGGAUAUUGUCUAGACACUAGACAAGAAGGGAUGCUUUGCU | – | – | 366 nM | 34.2 nM
47 | AAGUUUUUACAAGGAUAUCAAUUUUAUCUUAAUUCAACAUGAGGAUCACCCAUGUAACAAUGGAGUGAGAAGGUGUAAUGGCUU | – | – | 617 nM | 234 nM
48 | UCUUUACAUGAGGAUCACCCAUGUGAGGAUAUGGAUUCGCUGGCCGUAGCCAGUGGAUCCAGAAGGCGCAUGAU | 26.6 nM | 48 nM | – | –
